Screens (PubChem)
This is a sample that favours compounds with a hit; in the whole collection about 3% have one here.
Cneo AK release – Cryptococcus neoformans cell lysis inducers, primary screen, AK release luminescence, single concentration. C. neoformans lysis, adenylate kinase release luminescence, 4 h; normalised: neutral wells 0, clomiphene wells 100. lysis activity, % at 15 µM. actives 0.2% (n = 360,000);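 active = mean lysis activity across replicates of at least 80%, whatever share of replicates individually reach that level; inactive = mean lysis activity below 80%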
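Material – Cryptococcus neoformans yeast cells · Quantity – 5 × 10^6 yeast cells/mL · Buffer or medium – YPD medium · Compound – single dose · Timing – 4 h static compound exposure, 37 °C, read 1 h post-reagent · Signal – adenylate kinase release luminescence · Read-out basis – lysis from increased AK signal · Benchmarks – Clomiphene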
S100A4 inh HTS – inhibitors of S100A4-myosin IIA peptide binding, primary screen, biochemical, fluorescence polarization, TAMRA-MyoIIA peptide; AID 652163, 2013; actives 0.14% (n = 360,000); Protein S100-A4 (Homo sapiens), P26447; inhibition, % at 10.7 µM;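 active = mean inhibition of at least 70% across replicates, with every replicate also reaching that level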
Target sequence (P26447 whole entry, looked up): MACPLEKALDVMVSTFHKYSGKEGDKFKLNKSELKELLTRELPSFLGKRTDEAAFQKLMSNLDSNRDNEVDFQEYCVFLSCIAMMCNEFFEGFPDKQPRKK
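Material: S100A4 monomer protein | Medium: HEPES pH 7.2 with CaCl2, KCl, NaCl, DTT, Triton | Reagent: Labelled myosin peptide probe, 5 nM | Doses: One dose per compound | Times: 5 min incubation before reading | Benchmarks: Neutral control DMSO, positive control TFP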
C2C12 statin – suppressors of statin myotoxicity in C2C12 myotubes, primary screen, cell-based, single point, plate reader | C2C12 myotubes + simvastatin, ATP luminescence, 48 h; scaled: DMSO 0, geranylgeraniol control 100 | rescue of ATP level, % at 7.49 µM | actives 0.78% (n = 330,000) | AID 602340, 2012;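 active = mean ATP rescue above about 67%, or every replicate alone reaching that limit, limit read from the data, passing the limit was not always enough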;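 also: myotubes were challenged with 10 µM simvastatin during compound exposure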
SIRT5 inh – SIRT5 desuccinylase inhibitors, primary screen, biochemical, fluorescence imaging, single point, set 5 | NAD-dependent protein deacylase sirtuin-5, mitochondrial (Homo sapiens), Q9NXA8 | Purified SirT5, succinyl-peptide AMC, trypsin-coupled fluorescence | inhibition, % at 15 µM | actives 1.1% (n = 330,000) | AID 652115, 2013; in the data active = inhibition above about 15%
Target sequence (Q9NXA8 whole entry, looked up): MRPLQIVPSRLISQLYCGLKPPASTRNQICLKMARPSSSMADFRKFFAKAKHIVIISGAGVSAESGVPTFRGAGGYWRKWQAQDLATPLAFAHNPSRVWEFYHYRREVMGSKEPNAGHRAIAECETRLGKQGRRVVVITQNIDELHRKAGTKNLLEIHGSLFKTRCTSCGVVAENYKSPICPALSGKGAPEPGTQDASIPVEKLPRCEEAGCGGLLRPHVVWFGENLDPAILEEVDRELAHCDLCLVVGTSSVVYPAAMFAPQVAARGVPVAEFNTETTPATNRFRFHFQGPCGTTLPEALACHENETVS
Ecoli rRNA inh – reduced GFP signal of wild-type E. coli, primary screen, bacterial rRNA inhibitor project, GFP/RFP fluorescence, OD600, single point; E. coli WT GFP vs humanized-ribosome RFP mutants, 24 h; active compounds read low; DMSO median 0, no signal -100; GFP signal change (wild-type ribosome), % (test concentration not listed); AID 720706, 2013; actives 1.6% (n = 350,000);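 active = significant combined selectivity score with lowered wild-type GFP, culture density cut under 30%, mutant RFP and density less affected; inactive = any of these conditions unmet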
PGC1a acetyl inh – inhibitors of PGC1a acetylation signal, primary screen, cell-based, U2OS, AlphaScreen, inhibitor mode; actives 0.17% (n = 350,000); inhibition, % at 15.6 µM; AlphaScreen anti-acetyl-lysine; with virally co-expressed GCN5 acetyltransferase;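 active = every replicate shows inhibition of at least 40%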
Hits are given with their value.

For C[C@H](CO)N1C[C@H](C)[C@@H](CN(C)Cc2ccc(-c3ccccc3)cc2)Oc2ccc(NC(=O)Cc3ccccc3)cc2CC1=O the results were Cneo AK release inactive, S100A4 inh HTS inactive, C2C12 statin 76, SIRT5 inh inactive, Ecoli rRNA inh inactive and PGC1a acetyl inh inactive.
For O=C(C[C@@H]1CC[C@@H]2[C@H](COC[C@H](O)CN2S(=O)(=O)c2ccccc2)O1)Nc1ccc(-c2ccccc2)cc1 the results were Cneo AK release inactive, S100A4 inh HTS inactive, C2C12 statin inactive, SIRT5 inh inactive, Ecoli rRNA inh inactive and PGC1a acetyl inh inactive.
Screening C[C@@H]1CN([C@@H](C)CO)C(=O)Cc2cc(NC(=O)Nc3ccccc3)ccc2O[C@H]1CN(C)S(C)(=O)=O returned Cneo AK release inactive, S100A4 inh HTS inactive, C2C12 statin inactive, SIRT5 inh inactive, Ecoli rRNA inh inactive and PGC1a acetyl inh inactive.
`C[C@@H]1CCCCO[C@H](CN(C)C(=O)Nc2ccc(F)cc2)[C@H](C)CN([C@@H](C)CO)C(=O)c2cc(NS(=O)(=O)c3ccc(Cl)cc3)ccc2O1` gave Cneo AK release 93.9, S100A4 inh HTS inactive, SIRT5 inh inactive, Ecoli rRNA inh inactive and PGC1a acetyl inh inactive.
Screening CC1=CCC2C(=O)N(c3cccc(C(=O)NCc4ccccc4)c3)C(=O)C2C1 (centres undefined) returned Cneo AK release inactive, S100A4 inh HTS inactive, C2C12 statin inactive, SIRT5 inh inactive, Ecoli rRNA inh inactive and PGC1a acetyl inh 63.2.
For FC(F)(F)c1ccc(Cl)c(NC(=S)N/N=C/c2ccccc2Cl)c1 the results were Cneo AK release inactive, S100A4 inh HTS inactive, SIRT5 inh 27.6, Ecoli rRNA inh inactive and PGC1a acetyl inh inactive.
`CCOC(=O)c1[nH]c2ccc(Br)cc2c1NC(=O)CCN1CCOCC1` gave Cneo AK release inactive, S100A4 inh HTS inactive, SIRT5 inh inactive, Ecoli rRNA inh inactive and PGC1a acetyl inh inactive.
Screening O=C(Nc1ccc(N2CCOCC2)c(S(=O)(=O)Nc2cc(Cl)ccc2Cl)c1)c1cccnc1 returned Cneo AK release inactive, S100A4 inh HTS inactive, C2C12 statin inactive, SIRT5 inh inactive, Ecoli rRNA inh -35.0 and PGC1a acetyl inh inactive.
CN(C)c1ccc([C@@H]2[C@@H]([N+](=O)[O-])[C@H]3C=Cc4ccccc4N3[C@H]2C(=O)c2ccc(Cl)cc2)cc1 was read as Cneo AK release inactive, S100A4 inh HTS inactive, SIRT5 inh inactive, Ecoli rRNA inh -28 and PGC1a acetyl inh inactive.
For Cc1cc(/C=C(/C#N)c2cccc(F)c2)c(C)n1-c1cccnc1 the results were Cneo AK release inactive, S100A4 inh HTS inactive, C2C12 statin inactive, SIRT5 inh inactive, Ecoli rRNA inh -35 and PGC1a acetyl inh inactive.
Screening C[n+]1ccc(/C=C/c2c[nH]c3ccc(F)cc23)cc1 returned Cneo AK release inactive, S100A4 inh HTS inactive, C2C12 statin inactive, SIRT5 inh 26, Ecoli rRNA inh inactive and PGC1a acetyl inh inactive.
C[C@@H]1CN([C@H](C)CO)C(=O)Cc2cc(NC(=O)CCC(F)(F)F)ccc2O[C@@H]1CN(C)S(=O)(=O)c1cn(C)cn1 was read as Cneo AK release inactive, C2C12 statin inactive, Ecoli rRNA inh inactive and PGC1a acetyl inh inactive.
COc1ccccc1NC(=O)N[C@@H]1CC[C@@H](CC(=O)N[C@@H](C)c2ccccc2)O[C@@H]1CO was read as Cneo AK release inactive, S100A4 inh HTS inactive, C2C12 statin inactive, SIRT5 inh inactive, Ecoli rRNA inh inactive and PGC1a acetyl inh inactive.
Screening O=C(C1CC1)N1CCc2cc(S(=O)(=O)N3CCN(c4ccccc4)CC3)ccc21 returned Cneo AK release inactive, S100A4 inh HTS inactive, C2C12 statin inactive, SIRT5 inh inactive, Ecoli rRNA inh inactive and PGC1a acetyl inh inactive.
For CC(C)OC(=O)c1ccc(NCc2cc(O)ccc2O)cc1 the results were S100A4 inh HTS inactive, Ecoli rRNA inh inactive and PGC1a acetyl inh inactive.
For C[C@@H]1CN([C@@H](C)CO)C(=O)c2cc(NC(=O)CCCN(C)C)ccc2O[C@@H]1CN(C)Cc1ccc(C(F)(F)F)cc1 the results were Cneo AK release inactive, S100A4 inh HTS inactive, C2C12 statin inactive, SIRT5 inh inactive, Ecoli rRNA inh inactive and PGC1a acetyl inh inactive.
`COc1cccc(-n2c(SCC(=O)O)nnc2-c2cccnc2)c1` gave Cneo AK release inactive, S100A4 inh HTS inactive, C2C12 statin inactive, SIRT5 inh inactive, Ecoli rRNA inh inactive and PGC1a acetyl inh inactive.
Screening C[C@@H]1CN([C@@H](C)CO)C(=O)c2cc(C#Cc3ccccn3)cnc2O[C@@H]1CN(C)C(=O)c1ccccn1 returned Cneo AK release inactive, S100A4 inh HTS inactive, C2C12 statin inactive, SIRT5 inh inactive, Ecoli rRNA inh inactive and PGC1a acetyl inh inactive.
For CCC(=O)N1CC(=O)N2[C@H](CO)[C@H](c3ccc(C#CC4CCCC4)cc3)[C@H]2C1 the results were S100A4 inh HTS 136, SIRT5 inh inactive, Ecoli rRNA inh inactive and PGC1a acetyl inh inactive.
For O=C(Nc1cc(F)ccc1F)N1CC(=O)N2[C@@H](CO)[C@H](c3ccc(C#CC4CCCC4)cc3)[C@@H]2C1 the results were S100A4 inh HTS inactive, SIRT5 inh inactive, Ecoli rRNA inh inactive and PGC1a acetyl inh inactive.
For C[C@H]1CCCCO[C@H](CN(C)C(=O)Nc2ccc(F)cc2)[C@@H](C)CN([C@@H](C)CO)C(=O)c2cc(NS(=O)(=O)c3ccc(Cl)cc3)ccc2O1 the results were Cneo AK release 84.7, S100A4 inh HTS inactive, SIRT5 inh inactive, Ecoli rRNA inh inactive and PGC1a acetyl inh inactive.
C=CCn1c(O)c(C2=c3ccccc3=NC2=O)sc1=Nc1ccc(O)cc1 was read as Cneo AK release inactive, S100A4 inh HTS inactive, SIRT5 inh inactive, Ecoli rRNA inh -8.0 and PGC1a acetyl inh inactive.
